Measured values published in ChEMBL document CHEMBL3603773, “Synthesis of novel triazoles and a tetrazole of escitalopram as cholinesterase inhibitors” (Bioorg Med Chem, 2015).

Experiments:
Cholinesterase [1] = molecular target: T1, Cholinesterase (Homo sapiens, UniProt P06276); assay: Inhibition of BChE (unknown origin) using butyrylthiocholine chloride as substrate […] measured after 30 mins by Ellman method
Cholinesterase [2] = molecular target: T1, Cholinesterase; assay: Inhibition of BChE (unknown origin) using butyrylthiocholine chloride as substrate at 0.5 mM preincubated for 30 mins before substrate addition measured after 30 mins by Ellman method relative to control
[3] = molecular target: Cholinesterases; ACHE & BCHE (Homo sapiens) (UniProt P06276+P22303); assay: Selectivity ratio of IC50 for AChE (unknown origin) to IC50 for BChE (unknown origin)
How it was run: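 Ratio of IC50 for AChE to IC50 for BChE, both measured by Ellman assay. Each IC50 is the mean of three independent experiments.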

Acetylcholinesterase [4] = molecular target: T2, Acetylcholinesterase (Homo sapiens, UniProt P22303); assay: Inhibition of AChE (unknown origin) using acetylthiocholine iodide as substrate […] measured after 30 mins by Ellman method
Acetylcholinesterase [5] = molecular target: T2, Acetylcholinesterase; assay: Inhibition of AChE (unknown origin) using acetylthiocholine iodide as substrate at 0.5 mM preincubated for 30 mins before substrate addition measured after 30 mins by Ellman method relative to control
Cholinesterase [6] = molecular target: T1, Cholinesterase; assay: Inhibition of BChE (unknown origin) using butyrylthiocholine chloride as substrate at 0.25 mM preincubated for 30 mins before substrate addition measured after 30 mins by Ellman method relative to control
Acetylcholinesterase [7] = molecular target: T2, Acetylcholinesterase; assay: Inhibition of AChE (unknown origin) using acetylthiocholine iodide as substrate at 0.25 mM preincubated for 30 mins before substrate addition measured after 30 mins by Ellman method relative to control

T2 sequence (P22303 whole entry): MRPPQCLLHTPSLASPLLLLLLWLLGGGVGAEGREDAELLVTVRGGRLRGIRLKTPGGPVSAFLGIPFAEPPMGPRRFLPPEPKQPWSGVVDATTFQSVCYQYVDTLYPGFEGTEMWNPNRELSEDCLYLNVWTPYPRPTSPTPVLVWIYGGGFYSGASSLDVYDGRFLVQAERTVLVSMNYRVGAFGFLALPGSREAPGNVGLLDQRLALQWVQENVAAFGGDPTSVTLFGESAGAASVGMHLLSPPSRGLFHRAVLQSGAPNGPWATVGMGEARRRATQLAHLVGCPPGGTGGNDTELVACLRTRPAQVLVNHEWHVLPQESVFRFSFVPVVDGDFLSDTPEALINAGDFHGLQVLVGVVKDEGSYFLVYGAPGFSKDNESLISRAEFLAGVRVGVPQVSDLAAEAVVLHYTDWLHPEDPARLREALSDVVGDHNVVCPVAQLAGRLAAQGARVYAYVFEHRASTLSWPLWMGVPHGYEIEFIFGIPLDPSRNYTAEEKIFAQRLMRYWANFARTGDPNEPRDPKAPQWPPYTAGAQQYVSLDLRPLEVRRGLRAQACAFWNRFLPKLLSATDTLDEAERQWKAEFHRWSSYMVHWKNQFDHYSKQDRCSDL
T1 sequence (P06276 whole entry): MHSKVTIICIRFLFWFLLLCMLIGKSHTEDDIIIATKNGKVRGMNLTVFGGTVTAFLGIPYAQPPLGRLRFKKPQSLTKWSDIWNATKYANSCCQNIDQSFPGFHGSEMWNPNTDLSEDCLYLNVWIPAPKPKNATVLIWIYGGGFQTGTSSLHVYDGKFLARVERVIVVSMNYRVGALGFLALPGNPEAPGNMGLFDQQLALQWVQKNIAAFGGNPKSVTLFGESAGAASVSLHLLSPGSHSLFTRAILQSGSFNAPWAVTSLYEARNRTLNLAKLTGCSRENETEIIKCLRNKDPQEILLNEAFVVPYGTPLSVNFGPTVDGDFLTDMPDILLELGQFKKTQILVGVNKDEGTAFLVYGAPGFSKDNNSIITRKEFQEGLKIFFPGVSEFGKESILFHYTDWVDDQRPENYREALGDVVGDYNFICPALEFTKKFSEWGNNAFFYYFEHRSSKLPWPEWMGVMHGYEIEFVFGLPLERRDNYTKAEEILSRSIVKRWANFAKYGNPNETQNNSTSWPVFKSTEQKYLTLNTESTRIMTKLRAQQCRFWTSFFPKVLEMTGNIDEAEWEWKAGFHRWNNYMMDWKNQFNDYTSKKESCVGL
Chain of Cholinesterases; ACHE & BCHE (Homo sapiens) (P06276 whole entry, looked up): as the sequence (P06276 whole entry) above
Chain of Cholinesterases; ACHE & BCHE (Homo sapiens) (P22303 whole entry, looked up): as the sequence (P22303 whole entry) above

| SMILES | IC50 (Cholinesterase [1]) | inhibition (Cholinesterase [2]) | Ratio IC50 [3] | IC50 (Acetylcholinesterase [4]) | inhibition (Acetylcholinesterase [5]) | inhibition (Cholinesterase [6]) | inhibition (Acetylcholinesterase [7]) |
| --- | --- | --- | --- | --- | --- | --- | --- |
| CN(C)CCC[C@@]1(c2ccc(F)cc2)OCc2cc(-c3nnc(-c4cccc([N+](=O)[O-])c4)[nH]3)ccc21 | 105 µM | 79.2% | 1.32 | 138 µM | 81.7% | – | – |
| CN(C)CCC[C@@]1(c2ccc(F)cc2)OCc2cc(-c3nnc(-c4cccc(F)c4)[nH]3)ccc21 | 44.8 µM | 82.9% | < 11.2 | < 500 µM | 32.2% | – | – |
| CN(C)CCC[C@@]1(c2ccc(F)cc2)OCc2cc(-c3nnc(-c4ccc([N+](=O)[O-])cc4)[nH]3)ccc21 | 106 µM | 69.7% | – | – | 16.2% | – | – |
| CN(C)CCC[C@@]1(c2ccc(F)cc2)OCc2cc(-c3nnc(-c4ccc(N)cc4)[nH]3)ccc21 | 119 µM | 72.1% | – | – | 15.3% | – | – |
| CN(C)CCC[C@@]1(c2ccc(F)cc2)OCc2cc(-c3nnc(-c4ccccc4F)[nH]3)ccc21 | 4.52 µM | – | 41.5 | 188 µM | – | 93.6% | 62.1% |
| COc1cccc(-c2nnc(-c3ccc4c(c3)CO[C@@]4(CCCN(C)C)c3ccc(F)cc3)[nH]2)c1 | 103 µM | 91% | 1.2 | 124 µM | 89.7% | – | – |
| CN(C)CCC[C@@]1(c2ccc(F)cc2)OCc2cc(-c3nnc(-c4cccc(N)c4)[nH]3)ccc21 | 188 µM | 73.5% | > 2.67 | > 500 µM | 29.9% | – | – |
| CN(C)CCC[C@@]1(c2ccc(F)cc2)OCc2cc(-c3nnc(-c4cccc(O)c4)[nH]3)ccc21 | 119 µM | – | < 4.22 | < 500 µM | – | 61.7% | 39.3% |
| COc1ccc(-c2nnc(-c3ccc4c(c3)CO[C@@]4(CCCN(C)C)c3ccc(F)cc3)[nH]2)cc1 | 168 µM | 81.2% | – | – | 10.3% | – | – |
| Cc1ccc(-c2nnc(-c3ccc4c(c3)CO[C@@]4(CCCN(C)C)c3ccc(F)cc3)[nH]2)cc1 | 152 µM | 91% | – | – | 16% | – | – |
| CN(C)CCC[C@@]1(c2ccc(F)cc2)OCc2cc(-c3nnc(-c4cccc(Br)c4)[nH]3)ccc21 | 78 µM | 85.5% | < 6.41 | < 500 µM | 37.9% | – | – |
| CN(C)CCC[C@@]1(c2ccc(F)cc2)OCc2cc(-c3nnc(-c4ccc(F)cc4)[nH]3)ccc21 | 5.31 µM | 92.5% | 49.1 | 261 µM | 71.5% | – | – |
| CN(C)CCC[C@@]1(c2ccc(F)cc2)OCc2cc(-c3nnc(-c4ccccc4O)[nH]3)ccc21 | 102 µM | 80.7% | – | – | 16.3% | – | – |
| CN(C)CCC[C@@]1(c2ccc(F)cc2)OCc2cc(-c3nnc(-c4ccc(Cl)cc4)[nH]3)ccc21 | 151 µM | 73.7% | 0.044 | 6.71 µM | 91.6% | – | – |
| Cc1cccc(-c2nnc(-c3ccc4c(c3)CO[C@@]4(CCCN(C)C)c3ccc(F)cc3)[nH]2)c1 | 89.2 µM | 71.5% | 1.49 | 133 µM | 88.1% | – | – |
| CN(C)CCC[C@@]1(c2ccc(F)cc2)OCc2cc(-c3nnc(-c4ccc(I)cc4)[nH]3)ccc21 | 161 µM | 85.6% | > 3.11 | > 500 µM | 30.5% | – | – |
| CN(C)CCC[C@@]1(c2ccc(F)cc2)OCc2cc(-c3nnc(-c4cccc(Cl)c4)[nH]3)ccc21 | 26.5 µM | 79.9% | 15.7 | 413 µM | 57.4% | – | – |
| CN(C)CCC[C@@]1(c2ccc(F)cc2)OCc2cc(-c3nnc(-c4ccccc4)[nH]3)ccc21 | 129 µM | 81.8% | > 3.88 | > 500 µM | 30.4% | – | – |
| COc1cc(-c2nnc(-c3ccc4c(c3)CO[C@@]4(CCCN(C)C)c3ccc(F)cc3)[nH]2)ccc1O | 24.1 µM | 88.6% | < 20.8 | < 500 µM | 34.8% | – | – |
| CN(C)CCC[C@@]1(c2ccc(F)cc2)OCc2cc(-c3nnc(-c4ccccc4I)[nH]3)ccc21 | 25.9 µM | 84.5% | 12 | 310 µM | 72.3% | – | – |
| CN(C)CCC[C@@]1(c2ccc(F)cc2)OCc2cc(-c3nnc(-c4ccccc4Br)[nH]3)ccc21 | 141 µM | 75% | – | – | 19.4% | – | – |
| CN(C)CCC[C@@]1(c2ccc(F)cc2)OCc2cc(-c3nnc(-c4cccc(I)c4)[nH]3)ccc21 | 188 µM | 75.5% | > 2.67 | > 500 µM | 25.1% | – | – |
| CN(C)CCC[C@@]1(c2ccc(F)cc2)OCc2cc(-c3nnc(-c4ccccc4[N+](=O)[O-])[nH]3)ccc21 | 297 µM | 62.9% | – | – | 5.09% | – | – |
| CN(C)CCC[C@@]1(c2ccc(F)cc2)OCc2cc(-c3nnc(-c4ccc(Br)cc4)[nH]3)ccc21 | 492 µM | 50.6% | – | – | 15.6% | – | – |
| CN(C)CCC[C@@]1(c2ccc(F)cc2)OCc2cc(-c3nnc(-c4ccccc4Cl)[nH]3)ccc21 | 81.4 µM | 79.6% | – | – | 19.5% | – | – |
| Cc1ccccc1-c1nnc(-c2ccc3c(c2)CO[C@@]3(CCCN(C)C)c2ccc(F)cc2)[nH]1 | 99.7 µM | 85% | 0.095 | 9.52 µM | 88.6% | – | – |
| CN(C)CCC[C@@]1(c2ccc(F)cc2)OCc2cc(-c3nnc(-c4ccc(O)cc4)[nH]3)ccc21 | 140 µM | 78.7% | 2.76 | 388 µM | 59.2% | – | – |
| CN(C)CCC[C@@]1(c2ccc(F)cc2)OCc2cc(-c3nnc(-c4ccccc4N)[nH]3)ccc21 | 111 µM | 71.7% | 3.25 | 360 µM | 70.2% | – | – |
| COc1ccccc1-c1nnc(-c2ccc3c(c2)CO[C@@]3(CCCN(C)C)c2ccc(F)cc2)[nH]1 | – | -2.13% | – | 161 µM | 80.4% | – | – |
